Compound activity from PubChem.
The list is not random: actives were taken first. Their share in the collection is about 2.6%.
Platelet DG rel: inhibitors of platelet dense granule secretion, primary screen, cell-based, MLPCN, human platelets; inhibition, %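 (compounds screened at 7.5 µM in platelet-rich plasma)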; human platelet-rich plasma, SFLLRN dense granule ATP release, luminescence; actives 0.22% (n = 300,000);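 active means mean replicate score, as percent of positive control, at or above 50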
SENP6 inh: SENP6 protease inhibitors, primary screen, biochemical, luminescence, uHTS. Sentrin-specific protease 6 (Homo sapiens), Q9GZR1. inhibition, % at 10 µM. Recombinant SENP6 catalytic domain, aminoluciferin luminescence. AID 2599, 2010. actives 1.8% (n = 330,000);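 active means inhibition above about 50% at the single tested dose, limit read from the data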;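 further: plate controls were DMSO wells with enzyme for no effect and DMSO wells lacking enzyme for full effect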
SENP7 block: SENP7 protease inhibitors, primary screen, biochemical, luminescence, uHTS; Sentrin-specific protease 7 (Homo sapiens), Q9BQF6; recombinant SENP7, Z-RLRGG-aminoluciferin luminescence, 40 min; inhibition, % at 5 µM; actives 1.5% (n = 330,000);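 active means inhibition above about 50% at the single test dose, limit read from the data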;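 further: plate controls were DMSO with enzyme for no effect and no enzyme buffer wells for full effect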
SENP8 block-1: SENP8 protease inhibitors, primary screen, biochemical, luminescence. Sentrin-specific protease 8 (Homo sapiens), Q96LD8. purified SENP8, Z-RLRGG-aminoluciferin cleavage. actives 1.2% (n = 330,000). inhibition, % at 10 µM; in the data active means inhibition above about 50%
Target sequence (Q96LD8 whole entry, looked up): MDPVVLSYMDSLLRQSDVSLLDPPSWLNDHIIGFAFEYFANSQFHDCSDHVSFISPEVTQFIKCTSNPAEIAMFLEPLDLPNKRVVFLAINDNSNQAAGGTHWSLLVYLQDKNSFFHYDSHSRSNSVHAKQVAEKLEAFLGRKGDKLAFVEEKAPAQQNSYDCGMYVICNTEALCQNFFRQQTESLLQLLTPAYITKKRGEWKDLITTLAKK
SENP8 block-2: human SENP8 protease inhibitors, primary screen, biochemical, fluorescence, Nedd8 protein substrate, uHTS; Sentrin-specific protease 8 (Homo sapiens), Q96LD8; recombinant SENP8; inhibition, % at 20 µM; actives 0.64% (n = 360,000); AID 602440, 2012; in the data active means inhibition mostly above about 40%, no sharp cut-off; inactive means mostly below about 27%
SENP1 FRET inh: human SENP1 catalytic domain inhibitors, primary screen, biochemical, FRET, uHTS. recombinant SENP1 catalytic domain, CyPet-SUMO1-YPet FRET cleavage. inhibition, % at 10 µM. actives 0.21% (n = 360,000). AID 624204, 2012;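 active means inhibition at least 30% at 10 µM, raw YFP signal under a set limit, fluorescence ratio 0.5 to 1.5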;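 further: 0% = enzyme with DMSO and 100% = no enzyme wells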
Target sequence (Q9P0U3 419-644 limits assumed): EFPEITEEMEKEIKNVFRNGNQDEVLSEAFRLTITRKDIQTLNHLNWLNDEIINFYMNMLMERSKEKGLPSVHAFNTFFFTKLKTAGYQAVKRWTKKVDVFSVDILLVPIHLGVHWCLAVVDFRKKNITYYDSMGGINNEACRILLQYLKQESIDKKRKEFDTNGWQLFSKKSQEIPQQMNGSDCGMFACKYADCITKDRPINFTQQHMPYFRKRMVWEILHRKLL
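Controls: no-enzyme wells low, DMSO-plus-enzyme wells high control. Test system: human recombinant His6-tagged SENP1 catalytic domain enzyme. Reagent: SFCypet-SUMO1-SFYpet FRET protein substrate, 25 nM final. Doses: one dose per compound, 10 µM, 0.5% DMSO. Detection: FRET, CFP and YFP emission. Timing: 50 min reaction at room temperature.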
SENP8 conf: SENP8 protease inhibitors, retest, confirmation, biochemical, luminescence, single concentration. shares compounds with SENP7 block. Recombinant SENP8, Z-RLRGG-aminoluciferin luminescence, 60 min. inhibition, % at 12.5 µM. actives 40% (n = 6,200);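 active means mean inhibition across replicates above about 50%, limit read from the data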
SENP6 confirm: SENP6 protease inhibitors, confirmation, biochemical, luminescence, single concentration; actives 58% (n = 6,200); recombinant SENP6, Z-RLRGG-aminoluciferin luminescence; inhibition, % at 12.5 µM; shares compounds with SENP7 block
SENP7 conf: SENP7 protease inhibitors, retest, confirmation, biochemical, luminescence, single concentration; inhibition, % at 12.5 µM; actives 69% (n = 6,200); shares compounds with SENP7 block; recombinant SENP7, Z-RLRGG-aminoluciferin luminescence, 40 min; AID 488917, 2010
Casp3 SENP sel: caspase-3 protease inhibitors, confirmation, selectivity assay for SENP inhibitor project, biochemical, single concentration | shares compounds with SENP7 block | purified caspase-3, Z-DEVD-aminoluciferin luminescence, 60 min | inhibition, % at 12.5 µM | actives 60% (n = 6,200);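 active means mean inhibition above about 50%, limit read from the data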;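 further: plate controls were enzyme with DMSO for no effect and wells without caspase-3 for full effect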
Target sequence (P42574 28-227 limits assumed): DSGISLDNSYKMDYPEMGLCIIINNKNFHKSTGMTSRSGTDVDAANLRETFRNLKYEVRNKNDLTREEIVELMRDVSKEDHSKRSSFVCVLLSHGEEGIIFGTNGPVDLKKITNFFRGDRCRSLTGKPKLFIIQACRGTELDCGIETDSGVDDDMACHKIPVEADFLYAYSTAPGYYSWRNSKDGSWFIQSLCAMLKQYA
Luc interf: luminescence interference (SENP counter-screen); shares compounds with SENP7 block; Pre-incubated SENP8/Z-RLRGG-aminoluciferin, luciferase luminescence interference; inhibition, % at 12.5 µM; actives 39% (n = 6,200);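 active means mean inhibition above about 50% when retested at one dose, limit read from the data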;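 further: plate controls were DMSO wells with completed reaction for no effect and substrate without enzyme for full effect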
* marks the source's active call; other numbers are inactive results; ! = a repeat was not active.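 How the source made its calls, unless noted: active means mean inhibition above about 50% in the one-dose retest (limit read from the data); inactive means the rest.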

For Cc1ccc2c(C)ccc(O)c2n1 the results were Platelet DG rel 0.1, SENP6 inh -5.0, SENP7 block -7.9, SENP8 block-1 -6.0, SENP8 block-2 6.8 and SENP1 FRET inh -7.6.
`COc1ccc(C2Nc3ccccc3C(=O)N2Cc2ccco2)cc1CN1C(=O)c2ccccc2C1=O` (stereo unspecified) gave Platelet DG rel -4.7, SENP6 inh -3.7, SENP7 block 66.0*!, SENP8 block-1 -0.6, SENP8 block-2 -66.6, SENP1 FRET inh -0.1, SENP8 conf 2.6, SENP6 confirm 8.2, SENP7 conf 10.4, Casp3 SENP sel 5.2 and Luc interf 5.6.
For CN(C)c1ccc(Nc2nc(-c3cccnc3)cs2)cc1 the results were Platelet DG rel 18.5, SENP6 inh 87.7*, SENP7 block 89.1*, SENP8 block-1 86.6*, SENP8 block-2 23.5, SENP1 FRET inh 1.4, SENP8 conf 43.4, SENP6 confirm 78.1*, SENP7 conf 96.3*, Casp3 SENP sel 92.2* and Luc interf 31.8.
Cc1ccc2oc(-c3ccccc3)nc2c1 was read as Platelet DG rel 18.6, SENP6 inh 95.0*, SENP7 block 93.3*, SENP8 block-1 88.1*, SENP8 block-2 -27.6, SENP1 FRET inh -1.7, SENP8 conf -5.4, SENP6 confirm 74.9*, SENP7 conf 100.2*, Casp3 SENP sel 45.8 and Luc interf 9.3.
`COc1ccc(OC(=O)c2ccncc2)cc1` gave Platelet DG rel 7.3, SENP6 inh -15.2, SENP7 block -4.1, SENP8 block-1 -2.1, SENP8 block-2 20.0 and SENP1 FRET inh 1.6.
`O=C(NNc1nc2c(F)cccc2s1)c1ccc(F)cc1` gave Platelet DG rel -0.7, SENP6 inh -14.2, SENP7 block -3.2, SENP8 block-1 -8.4, SENP8 block-2 5.5 and SENP1 FRET inh 2.1.
Screening COc1ccc(-c2cnc(C(O)c3ccc(CN4CCCCC4)cc3)[nH]2)cc1 (stereo unspecified) returned SENP8 block-2 -8.4 and SENP1 FRET inh -3.0.
CC(=O)c1sc(NC(=O)c2ccc3c(c2)OCO3)nc1C was read as Platelet DG rel 8.8, SENP6 inh 79.9*, SENP7 block 81.8*, SENP8 block-1 69.8*, SENP8 block-2 -35.4, SENP1 FRET inh -1.0, SENP8 conf 62.7*, SENP6 confirm 76.6*, SENP7 conf 94.7*, Casp3 SENP sel 87.9* and Luc interf 76.8*.
Screening Cc1cc2nc(NC(=O)C3(C)CCN3C(=O)C(C)C)[nH]c2cc1C (stereo unspecified) returned SENP8 block-2 11.4 and SENP1 FRET inh 1.1.
`COc1ccccc1/C=C/C(=O)N1CCN(S(=O)(=O)c2cccs2)CC1` gave SENP6 inh -23.8, SENP7 block -9.0, SENP8 block-1 -13.5, SENP8 block-2 -80.5 and SENP1 FRET inh -6.6.
`O=C(NNC(=O)c1cc2ccccc2cc1O)c1cccs1` gave Platelet DG rel 7.8, SENP6 inh 92.8*, SENP7 block 86.8*, SENP8 block-1 94.6*, SENP8 block-2 -17.2, SENP1 FRET inh -8.1, SENP8 conf 97.0*, SENP6 confirm 97.5*, SENP7 conf 102.3*, Casp3 SENP sel 97.1* and Luc interf 91.2*.
`O=C(Nc1cccc(C(=O)O)c1)Nc1cccc2ccccc12` gave Platelet DG rel -9.0, SENP6 inh 26.8, SENP7 block 2.8, SENP8 block-1 9.4, SENP8 block-2 -52.8 and SENP1 FRET inh 3.6.
CC1=NN(C(N)=S)C(=O)C1N=Nc1c(Br)cc(Br)cc1Br (stereo unspecified) was read as Platelet DG rel 9.0, SENP6 inh 85.1*, SENP7 block 0.4, SENP8 block-1 73.8*, SENP8 block-2 17.7, SENP1 FRET inh 3.5, SENP8 conf 1.0, SENP6 confirm 82.2*, SENP7 conf 89.7*, Casp3 SENP sel 51.1* and Luc interf 58.1*.
`COc1ccc(OCc2cccc(C(=O)O)c2)cc1` gave Platelet DG rel 13.5, SENP6 inh 97.6*, SENP7 block 99.5*, SENP8 block-1 96.5*, SENP8 block-2 18.7, SENP1 FRET inh 0.6, SENP8 conf 99.9*, SENP6 confirm 100.9*, SENP7 conf 103.3*, Casp3 SENP sel 99.3* and Luc interf 99.2*.
CN(N=Nc1cccc([N+](=O)[O-])c1)c1ccccc1 was read as Platelet DG rel -6.0, SENP6 inh 50.8*, SENP7 block 47.2, SENP8 block-1 39.5, SENP8 block-2 20.9, SENP1 FRET inh 0.4, SENP8 conf 42.8, SENP6 confirm 50.1*, SENP7 conf 73.3*, Casp3 SENP sel 38.9 and Luc interf 25.6.
`Cc1ccc(C(=O)/C=C\NCc2ccccc2)cc1` gave Platelet DG rel -1.3, SENP6 inh -1.7, SENP7 block -5.6, SENP8 block-1 -22.5, SENP8 block-2 11.8 and SENP1 FRET inh -22.7.
O=C(C1=C(c2ccccc2)C(=O)c2ccccc2C1=O)c1ccccc1 was read as Platelet DG rel -20.4, SENP8 block-2 35.2 and SENP1 FRET inh 0.3.
